Measured values published in ChEMBL document CHEMBL2163277, “The selectivity of austocystin D arises from cell-line-specific drug activation by cytochrome P450 enzymes” (J Nat Prod, 2011).
Calls of active or inactive are those of the source. The rule behind the calls is not given here.

Assays:
MCF7 [1] = test: Growth inhibition of human MCF7 cells at up to 10 uM after 72 hrs by celltiter-blue viability assay; format: functional, cell-based
MCF7 [2] = test: Induction of DNA damage in human MCF7 cells assessed as H2AX phosphorylation up to 10 uM after 4 hrs by Western blot analysis; format: functional, cell-based
Method in brief: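 In-cell Western: MCF7 at 10 000 cells/well, dosed 24 h later with 3-fold serial dilutions (final DMSO 0.1%); 4 h at 37 °C, paraformaldehyde fixation, anti-phospho-H2AX Ser139 with IR800 secondary, DRAQ5 for normalization (800/700 nm ratio); duplicate or triplicate wells, scaled to 0.1% DMSO (0%) and 10 μM etoposide (100%); nonlinear curve fit.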

HCT-15 [3] = test: Induction of DNA damage in human HCT15 cells assessed as H2AX phosphorylation after 4 hrs by Western blot analysis; format: functional, cell-based
Method in brief: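 HCT-15 cells at 10 000/well, dosed 4 h at 37 °C, 0.1% DMSO final. In-cell Western with anti-phospho-H2AX (Ser139) and DRAQ5. 800/700 nm ratio normalized to 0.1% DMSO (0%) and 10 μM etoposide (100%). Curve fit by nonlinear regression.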

HCT-15 [4] = test: Cytotoxicity against MDR1 expressing human HCT15 cells; format: functional, cell-based
Method in brief: (§1)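 Cells (HUVEC from Lonza, others from ATCC) seeded at 2500–10 000 cells/well 24 h before dosing. 3-fold serial dilutions in DMSO, 0.1% DMSO final. Cell-Titer Blue read at 0 h and 72 h.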

MCF7 [5] = test: Growth inhibition of human MCF7 cells after 72 hrs by celltiter-blue viability assay; format: functional; method in brief: as §1
[6] = Growth inhibition of human MCF10A cells after 72 hrs by celltiter-blue viability assay; format: cell-based, MCF-10A; method in brief: as §1
[7] = Growth inhibition of human U87 cells after 72 hrs by celltiter-blue viability assay; format: functional, U-87MG ATCC; conditions: U-87 MG; method in brief: as §1
SR = test: Growth inhibition of human SR cells after 72 hrs by celltiter-blue viability assay; format: functional; method in brief: as §1
HeLa [8] = test: Growth inhibition of human HeLa cells after 72 hrs by celltiter-blue viability assay; format: functional; method in brief: as §1
A549 = test: Growth inhibition of human A549 cells after 72 hrs by celltiter-blue viability assay; format: functional; conditions: A549, 72 h; method in brief: as §1
[9] = Growth inhibition of HUVEC after 72 hrs by celltiter-blue viability assay; format: cell-based; conditions: human; method in brief: as §1
[10] = target: ATP-dependent translocase ABCB1 (Homo sapiens, UniProt P08183); test: Inhibition of MDR1 in human HCT15 cells assessed as calcein-AM efflux at 10 uM by fluorescence assay; format: cell-based; conditions: hct-15, 10 µM
Sequence of ATP-dependent translocase ABCB1 (P08183 whole entry): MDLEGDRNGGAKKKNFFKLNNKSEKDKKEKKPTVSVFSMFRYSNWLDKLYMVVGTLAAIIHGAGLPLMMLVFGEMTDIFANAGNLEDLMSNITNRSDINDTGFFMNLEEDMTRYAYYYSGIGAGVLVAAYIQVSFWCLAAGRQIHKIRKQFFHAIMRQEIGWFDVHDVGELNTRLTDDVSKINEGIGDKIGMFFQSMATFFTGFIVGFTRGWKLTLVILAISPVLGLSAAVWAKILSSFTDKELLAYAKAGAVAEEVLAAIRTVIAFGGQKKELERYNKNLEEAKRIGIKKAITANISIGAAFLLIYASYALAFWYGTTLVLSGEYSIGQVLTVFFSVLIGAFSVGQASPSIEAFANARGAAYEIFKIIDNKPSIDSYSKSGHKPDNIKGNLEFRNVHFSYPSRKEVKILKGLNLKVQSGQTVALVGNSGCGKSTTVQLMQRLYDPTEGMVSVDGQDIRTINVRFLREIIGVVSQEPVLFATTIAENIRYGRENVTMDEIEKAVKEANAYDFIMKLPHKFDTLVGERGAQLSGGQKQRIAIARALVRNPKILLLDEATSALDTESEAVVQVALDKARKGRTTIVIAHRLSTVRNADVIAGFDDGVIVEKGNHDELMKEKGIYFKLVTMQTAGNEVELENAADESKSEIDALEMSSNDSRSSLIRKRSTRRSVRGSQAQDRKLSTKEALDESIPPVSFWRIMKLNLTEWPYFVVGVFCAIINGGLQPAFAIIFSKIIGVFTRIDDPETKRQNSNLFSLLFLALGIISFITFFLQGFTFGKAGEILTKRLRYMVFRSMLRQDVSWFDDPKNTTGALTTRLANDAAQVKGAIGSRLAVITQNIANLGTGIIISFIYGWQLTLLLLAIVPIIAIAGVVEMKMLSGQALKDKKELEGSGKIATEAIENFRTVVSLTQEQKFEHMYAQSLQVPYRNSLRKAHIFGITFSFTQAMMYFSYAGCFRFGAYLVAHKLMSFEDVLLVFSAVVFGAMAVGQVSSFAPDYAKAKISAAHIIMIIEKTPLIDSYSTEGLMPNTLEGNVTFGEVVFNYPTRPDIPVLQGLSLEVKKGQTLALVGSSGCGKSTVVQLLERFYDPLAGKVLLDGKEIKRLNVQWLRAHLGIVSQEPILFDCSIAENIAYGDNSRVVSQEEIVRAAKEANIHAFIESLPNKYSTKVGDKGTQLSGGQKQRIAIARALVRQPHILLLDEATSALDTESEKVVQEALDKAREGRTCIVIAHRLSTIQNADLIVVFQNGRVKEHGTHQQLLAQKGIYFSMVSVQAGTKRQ

MDA-MB-231 = test: Growth inhibition of human MDA-MB-231 cells after 72 hrs by celltiter-blue viability assay; format: functional; conditions: MDA-MB-231, 72 h; method in brief: as §1
PC-3 = test: Growth inhibition of human PC3 cells after 72 hrs by celltiter-blue viability assay; format: functional; conditions: PC-3, 72 h; method in brief: as §1
SW-620 [11] = test: Growth inhibition of human SW620 cells after 72 hrs by celltiter-blue viability assay; format: functional; conditions: SW-620, 72 h; method in brief: as §1
HCT-15 [12] = test: Growth inhibition of human HCT15 cells after 72 hrs by celltiter-blue viability assay; format: functional; conditions: HCT-15, 72 h; method in brief: as §1
[13] = Growth inhibition of human MES-SA cells after 72 hrs by celltiter-blue viability assay; format: functional; method in brief: as §1
[14] = Growth inhibition of human MES-SA/MX2 cells after 72 hrs by celltiter-blue viability assay; format: functional; conditions: MX2, 72 h; method in brief: as §1
HCT-15 [15] = test: Induction of DNA damage in human HCT15 cells assessed as H2AX phosphorylation after 1 hr by Western blot analysis; format: functional, cell-based
Method in brief: (§2)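 In-cell Western for pSer139 H2AX after 1 h dosing. Cells at 10 000/well plated 24 h ahead, 0.1% DMSO final. Fixed in 4% paraformaldehyde, permeabilized, stained with anti-phospho-H2AX plus IR800CW secondary and DRAQ5. 800/700 nm ratio, duplicate or triplicate wells, normalized to 0.1% DMSO (0%) and 10 μM etoposide (100%).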

SW-620 [16] = test: Induction of DNA damage in human SW620 cells assessed as H2AX phosphorylation after 1 hr by Western blot analysis; format: functional, cell-based; method in brief: as §2
HeLa [17] = test: Induction of DNA damage in human HeLa cells assessed as H2AX phosphorylation after 1 hr by Western blot analysis; format: functional, cell-based; method in brief: as §2
HCT-15 [18] = test: Growth inhibition of human HCT15 cells at 0.5 to 2 uM after 72 hrs by celltiter-blue viability assay in presence of CYP inhibitor ketoconazole; format: functional, cell-based
Method in brief: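 HCT-15 cells exposed to 0.5, 1 or 2 μM test agent across a ketoconazole dose range, 0.1% DMSO final. Cell-Titer Blue read at 0 and 72 h. Growth normalized to DMSO controls at 0 h and 72 h.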

HCT-15 [19] = test: Induction of DNA damage in human HCT15 cells assessed as H2AX phosphorylation after 4 hrs by Western blot analysis presence of CYP inhibitor ketoconazole; format: functional, cell-based
Method in brief: (§3)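 Cells pretreated 1 h with 10 μM ketoconazole, then dosed 4 h. pSer139 H2AX measured by in-cell Western as 800/700 nm ratio (DRAQ5 normalization), scaled to 0.1% DMSO (0%) and 10 μM etoposide (100%). In SW620 cells, test agent at 10 μM with 20 μM camptothecin as comparator.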

Liver = test: Induction of DNA damage in human liver microsomes assessed as conversion of supercoiled plasmid DNA to nicked DNA by at 100 nM by agarose gel electrophoresis in presence of NADPH generating system; format: functional; conditions: Microsome
Method in brief: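 Supercoiled pLenti6 plasmid (120 μg/mL) incubated 4 h at 37 °C with compound (100 nM–1 μM, 1% DMSO) plus or minus human liver microsomes (0.25 mg/mL) and NADPH regenerating system (1.5 mM NADP, 12.5 mM G6P, 0.25 U/mL G6PDH, 100 mM phosphate pH 7.5, 5 mM MgCl2). Phenol/chloroform stop, DNA purified, 0.8% agarose gel for nicked versus supercoiled forms.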

SW-620 [20] = test: Induction of DNA damage in human SW620 cells assessed as H2AX phosphorylation at 10 uM in presence of CYP inhibitor ketoconazole; format: functional, cell-based; method in brief: as §3
HCT-15 [21] = test: Ratio of austocystin D GI50 to verapamil GI50 for MDR1 expressing human HCT15 cells; format: functional
MCF7 [22] = test: Selectivity ratio of GI50 for human MCF7 cells over GI50 for human MES-SA cells; format: functional
MCF7 [23] = test: Selectivity ratio of GI50 for human MCF7 cells over GI50 for human MCF10A cells
MCF-10A = test: Growth inhibition of human MCF10A cells after 72 hrs by celltiter-blue viability assay relative to control; format: cell-based
Method in brief: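 MCF10A seeded at 2500–10 000 cells/well 24 h before dosing. 3-fold serial dilutions, 0.1% DMSO final. Cell-Titer Blue read at 0 and 72 h. Growth normalized to DMSO controls at 0 h (0%) and 72 h (100%). Dose-response fitted by nonlinear regression.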

With `CC(C)(O)CCc1ccc(O)c2c(=O)c3c(O)c4c(cc3oc12)O[C@H]1OCC[C@@]41O` the “growth inhibition (GI)” value (MCF7 [1]) was “inactive” and the Activity (MCF7 [2]) was “inactive”.

With `CC[C@@]1(O)C(=O)OCc2c1cc1n(c2=O)Cc2cc3ccccc3nc2-1` the Activity (HCT-15 [3]) was “Dose-dependent effect”.

In the case of `COc1ccc(CCN(C)CCCC(C#N)(c2ccc(OC)c(OC)c2)C(C)C)cc1OC` (stereo not drawn), the Activity (HCT-15 [4]) is reported as “Active”.

For `COc1cc2c(c3oc(=O)c4c(c13)CCC4=O)[C@@H]1C=CO[C@@H]1O2` [AFLATOXIN], the GI50 (MCF7 [5]) was > 5 µM and the GI50 at 72 h [6] was > 5 µM.

For `CC(C)(O)CCc1ccc(O)c2c(=O)c3c(O)c4c(cc3oc12)O[C@H]1OC=C[C@@]41O` [AUSTOCYSTIN D], the GI50 (MCF7 [5]; MCF7, 72 h) was < 0.001 µM, the GI50 [7] was 4.95 µM and the GI50 (SR) was 0.016 µM. The GI50 (HeLa [8]) was > 5 µM, the GI50 (A549) was > 5 µM and the GI50 at 72 h [6] was 3.51 µM. For the same compound, the GI50 at 72 h [9] was 4.25 µM, the “inhibition (INH)” value [10] was “Active” and the GI50 (MDA-MB-231) was 0.549 µM. The GI50 (PC-3) was 0.003 µM, the GI50 (SW-620 [11]) was 0.027 µM and the GI50 (HCT-15 [12]) was 0.042 µM. For the same compound, the GI50 [13] was > 10 µM, the GI50 [14] was 3.36 µM and the Activity (HCT-15 [4]) was “Active”. For the same compound, the Activity (HCT-15 [15]) was “Active”, the Activity (SW-620 [16]) was “Active” and the Activity (HeLa [17]) was “Active”. The “growth inhibition (GI)” value (HCT-15 [18]) was “inactive”, the Activity (HCT-15 [19]) was “inactive” and the Activity (Liver) was “Active”. For the same compound, the Activity (SW-620 [20]) was “inactive”, the RatioGI50 (HCT-15 [21]) was >1000 and the RatioGI50 (MCF7 [22]) was >10000. For the same compound, the RatioGI50 (MCF7 [23]) was >1000.

With `COc1cccc2c1C(=O)c1c(O)c3c(c(O)c1C2=O)C[C@@](O)(C(=O)CO)C[C@@H]3O[C@H]1C[C@H](N)[C@H](O)[C@H](C)O1` [DOXORUBICIN] the GI50 (MCF7 [5]; MCF7, 72 h) was > 5 µM, the GI50 at 72 h [6] was > 5 µM and the Activity (HCT-15 [3]) was “Dose-dependent effect”. For the same compound, the “fold change (FC)” value (MCF-10A) was 50.

For `COc1cc([C@@H]2c3cc4c(cc3[C@@H](O[C@@H]3O[C@@H]5CO[C@@H](C)O[C@H]5[C@H](O)[C@H]3O)[C@H]3COC(=O)[C@H]23)OCO4)cc(OC)c1O` [ETOPOSIDE], the GI50 (MCF7 [5]; MCF7, 72 h) was > 5 µM, the GI50 at 72 h [6] was > 5 µM and the “fold change (FC)” value (MCF-10A) was 50.
